Measurements reported in ChEMBL document CHEMBL4190374, “Structure-Function Evaluation of Imidazopyridine Derivatives Selective for δ-Subunit-Containing γ-Aminobutyric Acid Type A (GABAA) Receptors” (J Med Chem, 2018).

Key:
[1] = target: Gamma-aminobutyric acid receptor subunit alpha-4/beta-3/gamma-2 (Rattus norvegicus, UniProt P18508+P28471+P63079); assay: Displacement of [3H]EBOB from rat GABA-A receptor alpha4beta3gamma2 expressed in HEK293 cell membranes after 90 mins by liquid scintillation counting analysis
Sequence of Gamma-aminobutyric acid receptor subunit alpha-4/beta-3/gamma-2 (P18508 whole entry): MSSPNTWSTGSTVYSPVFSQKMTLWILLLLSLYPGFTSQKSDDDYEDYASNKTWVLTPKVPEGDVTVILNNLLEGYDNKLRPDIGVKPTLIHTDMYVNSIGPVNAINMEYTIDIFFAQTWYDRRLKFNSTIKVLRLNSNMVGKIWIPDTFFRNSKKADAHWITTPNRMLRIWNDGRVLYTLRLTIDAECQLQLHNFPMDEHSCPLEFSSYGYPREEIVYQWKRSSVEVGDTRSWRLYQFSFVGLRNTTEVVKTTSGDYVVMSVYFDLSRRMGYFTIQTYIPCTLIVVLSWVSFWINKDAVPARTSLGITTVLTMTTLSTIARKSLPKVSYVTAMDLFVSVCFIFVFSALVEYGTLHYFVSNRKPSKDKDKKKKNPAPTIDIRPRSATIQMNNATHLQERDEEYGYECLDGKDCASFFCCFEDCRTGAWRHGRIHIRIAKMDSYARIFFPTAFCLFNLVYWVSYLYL
Sequence of Gamma-aminobutyric acid receptor subunit alpha-4/beta-3/gamma-2 (P28471 whole entry): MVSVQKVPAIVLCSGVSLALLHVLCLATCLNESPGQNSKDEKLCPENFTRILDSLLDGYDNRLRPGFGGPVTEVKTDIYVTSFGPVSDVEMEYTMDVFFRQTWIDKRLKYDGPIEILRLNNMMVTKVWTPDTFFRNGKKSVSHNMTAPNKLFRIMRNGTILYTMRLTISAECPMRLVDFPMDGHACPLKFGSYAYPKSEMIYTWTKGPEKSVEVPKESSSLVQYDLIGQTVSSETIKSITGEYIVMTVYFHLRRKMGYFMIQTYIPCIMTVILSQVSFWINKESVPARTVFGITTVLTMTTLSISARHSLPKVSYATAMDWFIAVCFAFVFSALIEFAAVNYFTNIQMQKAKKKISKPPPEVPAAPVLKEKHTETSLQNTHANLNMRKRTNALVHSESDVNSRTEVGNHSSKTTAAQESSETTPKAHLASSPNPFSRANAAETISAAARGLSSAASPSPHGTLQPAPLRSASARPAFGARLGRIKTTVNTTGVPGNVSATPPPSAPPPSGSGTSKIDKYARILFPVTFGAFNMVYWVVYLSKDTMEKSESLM
Sequence of Gamma-aminobutyric acid receptor subunit alpha-4/beta-3/gamma-2 (P63079 whole entry): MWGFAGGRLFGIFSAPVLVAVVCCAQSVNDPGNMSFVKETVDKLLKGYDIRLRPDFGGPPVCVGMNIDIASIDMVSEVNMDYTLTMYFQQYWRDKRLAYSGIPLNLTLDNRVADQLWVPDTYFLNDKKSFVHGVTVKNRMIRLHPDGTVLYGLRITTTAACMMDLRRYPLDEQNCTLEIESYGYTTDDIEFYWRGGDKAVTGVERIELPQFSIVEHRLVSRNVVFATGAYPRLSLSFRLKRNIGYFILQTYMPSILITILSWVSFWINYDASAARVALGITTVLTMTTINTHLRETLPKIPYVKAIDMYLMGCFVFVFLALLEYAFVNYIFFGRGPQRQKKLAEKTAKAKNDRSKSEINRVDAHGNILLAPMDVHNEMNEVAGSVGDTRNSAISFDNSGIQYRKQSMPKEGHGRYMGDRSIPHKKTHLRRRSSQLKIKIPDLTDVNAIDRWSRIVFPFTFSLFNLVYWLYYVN
How it was run: (§1)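 Crude membranes from HEK 293 cells transiently Ca-phosphate-transfected with rat subunit cDNAs, harvested at 48 h. Membranes (150-200 µg protein) incubated with 3 nM [3H]EBOB in 50 mM Tris/citrate pH 7.3 plus 0.2 M NaCl. Compound up to 10 µM, final DMSO 0.1%, no GABA, 90 min at 21 °C. Bound radioligand collected by GF/C filtration and counted by scintillation.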

[2] = target: Gamma-aminobutyric acid receptor subunit alpha-6/beta-3/delta (Rattus norvegicus) (UniProt P18506+P30191+P63079); assay: Displacement of [3H]EBOB from rat GABA-A receptor alpha6beta3delta expressed in HEK293 cell membranes up to 10 uM after 90 mins by liquid scintillation counting analysis relative to control; how it was run: as §1
[3] = target: Gamma-aminobutyric acid receptor subunit alpha-1/beta-3/gamma-2 (Rattus norvegicus, UniProt P18508+P62813+P63079); assay: Modulation of rat […] GABA-A receptor alpha1beta3gamma2 expressed in HEK293 cells in presence of GABA by patch-clamp assay; assay type: cell-based
Sequence of Gamma-aminobutyric acid receptor subunit alpha-1/beta-3/gamma-2 (P18508 whole entry): as the sequence (P18508 whole entry) above
Sequence of Gamma-aminobutyric acid receptor subunit alpha-1/beta-3/gamma-2 (P62813 whole entry): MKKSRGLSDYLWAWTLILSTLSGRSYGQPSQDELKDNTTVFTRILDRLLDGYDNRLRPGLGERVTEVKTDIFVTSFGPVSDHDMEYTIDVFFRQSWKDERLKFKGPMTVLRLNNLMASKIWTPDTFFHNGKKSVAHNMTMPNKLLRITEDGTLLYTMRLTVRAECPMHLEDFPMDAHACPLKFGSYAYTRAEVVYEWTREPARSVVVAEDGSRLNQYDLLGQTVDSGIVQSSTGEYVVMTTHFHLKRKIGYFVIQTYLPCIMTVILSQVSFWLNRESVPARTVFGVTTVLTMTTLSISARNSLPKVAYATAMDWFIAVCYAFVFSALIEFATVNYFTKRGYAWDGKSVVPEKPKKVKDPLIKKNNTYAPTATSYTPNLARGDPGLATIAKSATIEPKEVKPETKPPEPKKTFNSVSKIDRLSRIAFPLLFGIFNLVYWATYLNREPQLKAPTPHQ
Sequence of Gamma-aminobutyric acid receptor subunit alpha-1/beta-3/gamma-2 (P63079 whole entry): as the sequence (P63079 whole entry) above
How it was run: (§2)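 Rat GABA-A subunits were transiently co-transfected with eGFP into HEK293 cells on coverslips. Fluorescent cells were recorded by whole-cell patch clamp 48 h later; bath pH 7.4, KCl/KOH pipette pH 7.2. Compound was applied at increasing concentrations up to 10 µM with the receptor-specific GABA EC20. Peak currents were fitted logistically for EC50, Hill and % modulation, as mean ± S.E.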

[4] = target: T1, Gamma-aminobutyric acid receptor subunit alpha-6/beta-3/gamma-2 (Rattus norvegicus) (UniProt P18508+P30191+P63079); assay: Modulation of rat […] GABA-A receptor alpha6beta3gamma2 expressed in HEK293 cells up to 10 uM in presence of GABA by patch-clamp assay relative to control; assay type: cell-based; how it was run: as §2
[5] = target: T2, Gamma-aminobutyric acid receptor subunit alpha-1/beta-3/delta (Rattus norvegicus) (UniProt P18506+P62813+P63079); assay: Agonist activity at rat […] GABA-A receptor alpha1beta3delta expressed in HEK293 cells assessed as ratio of I0 to GABA Imax at 10 uM in absence of GABA by patch-clamp assay; assay type: cell-based
How it was run: (§3)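 Whole-cell patch clamp on single fluorescent HEK 293 cells 48 h after transient co-transfection with rat subunit cDNAs plus eGFP. Extracellular solution 135 mM NaCl, 5.3 mM KCl, 2 mM CaCl2, 2 mM MgSO4, 10 mM HEPES pH 7.4, perfused 3 mL/min. Compound at 10 µM without GABA. Current expressed relative to 1 mM GABA at the same receptor (I0/Imax GABA), mean ± S.D. of n experiments.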

[6] = target: Gamma-aminobutyric acid receptor subunit alpha-4/beta-3/gamma-2 (Rattus norvegicus) (UniProt P18508+P28471+P63079); assay: Displacement of [3H]EBOB from rat GABA-A receptor alpha4beta3gamma2 expressed in HEK293 cell membranes up to 10 uM after 90 mins by liquid scintillation counting analysis relative to control; how it was run: as §1
[7] = target: T3, Gamma-aminobutyric acid receptor subunit alpha-1/beta-3/gamma-2 (Rattus norvegicus) (UniProt P18508+P62813+P63079); assay: Agonist activity at rat […] GABA-A receptor alpha1beta3gamma2 expressed in HEK293 cells assessed as ratio of I0 to GABA Imax at 10 uM in absence of GABA by patch-clamp assay; assay type: cell-based; how it was run: as §3
[8] = target: Gamma-aminobutyric acid receptor subunit alpha-4/beta-3/delta (Rattus norvegicus, UniProt P18506+P28471+P63079); assay: Modulation of rat […] GABA-A receptor alpha4beta3delta expressed in HEK293 cells in presence of GABA by patch-clamp assay; assay type: cell-based; how it was run: as §2
Sequence of Gamma-aminobutyric acid receptor subunit alpha-4/beta-3/delta (P18506 whole entry): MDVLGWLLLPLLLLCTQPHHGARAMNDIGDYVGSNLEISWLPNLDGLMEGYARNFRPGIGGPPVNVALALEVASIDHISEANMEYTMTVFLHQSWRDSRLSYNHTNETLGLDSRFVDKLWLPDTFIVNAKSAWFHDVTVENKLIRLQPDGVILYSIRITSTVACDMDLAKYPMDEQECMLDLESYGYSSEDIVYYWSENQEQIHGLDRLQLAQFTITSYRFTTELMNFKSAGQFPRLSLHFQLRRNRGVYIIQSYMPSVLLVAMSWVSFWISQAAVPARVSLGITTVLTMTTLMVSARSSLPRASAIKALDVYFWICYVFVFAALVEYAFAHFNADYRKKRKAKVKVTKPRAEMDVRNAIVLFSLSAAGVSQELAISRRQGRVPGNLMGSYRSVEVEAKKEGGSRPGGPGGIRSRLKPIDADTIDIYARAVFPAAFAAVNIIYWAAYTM
Sequence of Gamma-aminobutyric acid receptor subunit alpha-4/beta-3/delta (P28471 whole entry): as the sequence (P28471 whole entry) above
Sequence of Gamma-aminobutyric acid receptor subunit alpha-4/beta-3/delta (P63079 whole entry): as the sequence (P63079 whole entry) above

[9] = target: T4, Gamma-aminobutyric acid receptor subunit alpha-6/beta-3 (Rattus norvegicus) (UniProt P30191+P63079); assay: Agonist activity at rat […] GABA-A receptor alpha6beta3 expressed in HEK293 cells assessed as ratio of I0 to GABA Imax at 10 uM in absence of GABA by patch-clamp assay; assay type: cell-based; how it was run: as §3
[10] = target: GABA A receptor alpha-6/beta-2/gamma-2 (Rattus norvegicus, UniProt P18508+P30191+P63138); assay: Displacement of [3H]EBOB from rat GABA-A receptor alpha6beta2gamma2 expressed in HEK293 cell membranes after 90 mins by liquid scintillation counting analysis; how it was run: as §1
Sequence of GABA A receptor alpha-6/beta-2/gamma-2 (P18508 whole entry): as the sequence (P18508 whole entry) above
Sequence of GABA A receptor alpha-6/beta-2/gamma-2 (P30191 whole entry): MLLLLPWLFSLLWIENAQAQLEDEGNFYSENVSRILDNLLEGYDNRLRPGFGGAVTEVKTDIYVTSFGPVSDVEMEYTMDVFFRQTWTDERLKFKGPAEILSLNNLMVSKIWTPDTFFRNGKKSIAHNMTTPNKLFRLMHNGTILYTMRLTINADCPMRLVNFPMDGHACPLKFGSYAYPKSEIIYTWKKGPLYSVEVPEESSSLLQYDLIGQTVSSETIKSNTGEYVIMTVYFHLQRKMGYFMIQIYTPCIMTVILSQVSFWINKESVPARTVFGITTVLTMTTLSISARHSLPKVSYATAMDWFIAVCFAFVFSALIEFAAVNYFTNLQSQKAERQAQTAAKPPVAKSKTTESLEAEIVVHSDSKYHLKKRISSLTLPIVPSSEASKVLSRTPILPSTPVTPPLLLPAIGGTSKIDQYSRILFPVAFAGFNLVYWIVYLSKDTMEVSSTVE
Sequence of GABA A receptor alpha-6/beta-2/gamma-2 (P63138 whole entry): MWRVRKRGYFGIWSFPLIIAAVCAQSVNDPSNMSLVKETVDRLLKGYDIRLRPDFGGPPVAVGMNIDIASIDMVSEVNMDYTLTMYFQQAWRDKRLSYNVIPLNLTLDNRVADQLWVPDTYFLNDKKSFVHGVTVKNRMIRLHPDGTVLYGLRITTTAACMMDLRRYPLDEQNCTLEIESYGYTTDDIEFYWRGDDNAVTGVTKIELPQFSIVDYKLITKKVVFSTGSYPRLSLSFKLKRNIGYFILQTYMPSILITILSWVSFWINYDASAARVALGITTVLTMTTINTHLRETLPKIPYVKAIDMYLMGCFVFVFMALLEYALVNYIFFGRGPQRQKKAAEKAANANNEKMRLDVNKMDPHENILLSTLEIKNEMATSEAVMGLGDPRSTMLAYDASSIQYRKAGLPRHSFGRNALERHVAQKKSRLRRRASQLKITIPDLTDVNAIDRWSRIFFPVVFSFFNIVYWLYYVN

[11] = target: GABA A receptor alpha-6/beta-2/gamma-2 (Rattus norvegicus) (UniProt P18508+P30191+P63138); assay: Displacement of [3H]EBOB from rat GABA-A receptor alpha6beta2gamma2 expressed in HEK293 cell membranes up to 10 uM after 90 mins by liquid scintillation counting analysis relative to control; how it was run: as §1
Rattus norvegicus [12] = organism: Rattus norvegicus; assay: Selectivity ratio of IC50 for rat GABA-A receptor alpha6beta3 expressed in HEK293 cells to IC50 for rat GABA-A receptor alpha6beta3delta expressed in HEK293 cells; assay type: cell-based
[13] = target: Gamma-aminobutyric acid receptor subunit alpha-6/beta-3/gamma-2 (Rattus norvegicus, UniProt P18508+P30191+P63079); assay: Displacement of [3H]EBOB from rat GABA-A receptor alpha6beta3gamma2 expressed in HEK293 cell membranes after 90 mins by liquid scintillation counting analysis; how it was run: as §1
Sequence of Gamma-aminobutyric acid receptor subunit alpha-6/beta-3/gamma-2 (P18508 whole entry): as the sequence (P18508 whole entry) above
Sequence of Gamma-aminobutyric acid receptor subunit alpha-6/beta-3/gamma-2 (P30191 whole entry): as the sequence (P30191 whole entry) above
Sequence of Gamma-aminobutyric acid receptor subunit alpha-6/beta-3/gamma-2 (P63079 whole entry): as the sequence (P63079 whole entry) above

[14] = target: T2, Gamma-aminobutyric acid receptor subunit alpha-1/beta-3/delta (Rattus norvegicus); assay: Modulation of rat […] GABA-A receptor alpha1beta3delta expressed in HEK293 cells up to 10 uM in presence of GABA by patch-clamp assay relative to control; assay type: cell-based; how it was run: as §2
[15] = target: T5, Gamma-aminobutyric acid receptor subunit alpha-6/beta-3 (Rattus norvegicus, UniProt P30191+P63079); assay: (§4) Displacement of [3H]EBOB from rat GABA-A receptor alpha6beta3 expressed in HEK293 cell membranes after 90 mins in presence of GABA by liquid scintillation counting analysis
T5 sequence (P30191 whole entry): as the sequence (P30191 whole entry) above
T5 sequence (P63079 whole entry): as the sequence (P63079 whole entry) above

[16] = target: T4, Gamma-aminobutyric acid receptor subunit alpha-6/beta-3 (Rattus norvegicus); assay: as §4
[17] = target: T5, Gamma-aminobutyric acid receptor subunit alpha-6/beta-3; assay: Modulation of rat […] GABA-A receptor alpha6beta3 expressed in HEK293 cells in presence of GABA by patch-clamp assay; assay type: cell-based; how it was run: as §2
[18] = target: T1, Gamma-aminobutyric acid receptor subunit alpha-6/beta-3/gamma-2 (Rattus norvegicus); assay: Displacement of [3H]EBOB from rat GABA-A receptor alpha6beta3gamma2 expressed in HEK293 cell membranes up to 10 uM after 90 mins by liquid scintillation counting analysis relative to control; how it was run: as §1
Rattus norvegicus [19] = organism: Rattus norvegicus; assay: Selectivity ratio of IC50 for rat GABA-A receptor alpha6beta2gamma2 expressed in HEK293 cells to IC50 for rat GABA-A receptor alpha6beta2delta expressed in HEK293 cells; assay type: cell-based
[20] = target: T3, Gamma-aminobutyric acid receptor subunit alpha-1/beta-3/gamma-2 (Rattus norvegicus); assay: Modulation of rat […] GABA-A receptor alpha1beta3gamma2 expressed in HEK293 cells up to 10 uM in presence of GABA by patch-clamp assay relative to control; assay type: cell-based; how it was run: as §2
[21] = target: Gamma-aminobutyric acid receptor subunit alpha-4/beta-3/delta (Rattus norvegicus) (UniProt P18506+P28471+P63079); assay: Modulation of rat […] GABA-A receptor alpha4beta3delta expressed in HEK293 cells up to 10 uM in presence of GABA by patch-clamp assay relative to control; assay type: cell-based; how it was run: as §2

IC50 [1]: 3.29 µM | Imax [2]: 84% | EC50 [3]: 2010 nM | Activity [4]: 157% | Ratio [5]: 0.323 | Imax [6]: 67% | Ratio [7]: 0.058 | EC50 [8]: 150 nM | Ratio [9]: 1.48 | IC50 [10]: 1130 nM | Imax [11]: 89% | IC50 [13]: 930 nM | Activity [14]: 201% | IC50 [15]: 960 nM | Imax [16]: 96% | EC50 [17]: 170 nM | Imax [18]: 94% | Activity [20]: 139% | Activity [21]: 297%
Compound: O=C(Nc1c(-c2cccs2)nc2c(Br)cc(Br)cn12)c1ccc(Cl)cc1
Ratio IC50 (Rattus norvegicus [12]): 2.5 | Ratio IC50 (Rattus norvegicus [19]): 7
